Data: ChEMBL document CHEMBL1128497, “Synthesis and in vitro and in vivo antitumor activity of a series of trans platinum antitumor complexes” (J Med Chem, 1995)
Values joined by “and” are separate entries in the source; they are usually repeats but may differ in a detail not shown here. Identical values can stand only once. Active and inactive are the calls of the source. No cut-off for these calls is given here.

Key:
[1] = In vivo antitumor activity by i.p. administration against murine ADJ/PC6 (sc) plasmacytoma.; type: ADME, organism-based; conditions: mouse, ip
Mus musculus [2] = assay: In Vivo Antitumor activity against the acquired cisplatin-resistant ADJ/PC6 Plasmacytoma (ADJ/PC6cisR) in mice; type: ADME, organism-based
SK-OV-3 = assay: In vitro antitumor activity against SK-OV-3 cell line.; type: functional, cell-based, Homo sapiens
Outline: (§1)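 Human ovarian carcinoma monolayers were grown in DMEM with 10% FCS, insulin and hydrocortisone under 10% CO2. Cells were seeded at 5 × 10^3–1 × 10^4 per well and left to attach overnight. Drugs were freshly dissolved in 0.9% saline (1 mM or 500 μM stocks) and added to quadruplicate wells for 96 h. Cell mass was read by SRB staining. IC50 values are means of at least two experiments.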

CH1 [3] = assay: In vitro antitumor activity against CH1cisR cell line.; type: functional, cell-based, Homo sapiens; outline: as §1
A2780 [4] = assay: In vitro antitumor activity against A2780cisR cell line.; type: functional, cell-based, Homo sapiens; outline: as §1
A2780 [5] = assay: In vitro antitumor activity against A2780 cell line.; type: functional, cell-based, Homo sapiens; outline: as §1
CH1 [6] = assay: (§2) In vitro antitumor activity against CH1 cell line.; type: functional, cell-based, Homo sapiens; outline: as §1
41M [7] = assay: In vitro antitumor activity against 41M cell line.; type: functional, cell-based, Homo sapiens; outline: as §1
41M [8] = assay: In vitro antitumor activity against 41McisR cell line.; type: functional, cell-based, Homo sapiens; outline: as §1
Mus musculus [9] = assay: In Vivo Antitumor activity by ip administration against Murine ADJ/PC6 (sc) Plasmacytoma in mice; type: functional, organism-based; conditions: Plasma
Outline: (§3)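 ADJ/PC6 plasmacytoma (or its cisplatin-resistant subline) was implanted sc as 1 mm3 fragments. On day 20 mice received a single ip injection of drug as a sonicated suspension in arachis oil, at halving doses. Ten days later tumors were dissected and weighed against controls. […] Therapeutic index is MTD/ED90, alongside LD50.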

Mus musculus [10] = assay: In Vivo Antitumor activity by ip administration against Murine ADJ/PC6 (sc) Plasmacytoma in mice; - = 90% tumor inhibition not obtained; type: functional, organism-based; conditions: Plasma; outline: as §3
Mus musculus [11] = assay: Ability to inhibit Antitumor activity against PXN/109T/C Human Ovarian Cracinoma xenograft in mice at dose 4 mg/kg by ip administration; type: functional, organism-based; parameters: dose 4 mg/kg
Outline: (§4)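 Human ovarian carcinoma xenografts were grown subcutaneously in female Balb C nude mice. Tumors were measured weekly until they doubled their starting volume. Growth delay is the difference in doubling time between treated and control tumors.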

CH1 [12] = assay: Resistant factor, determined between IC50 of resistant line to that of CHcisR cell line; type: functional, cell-based; conditions: Homo sapiens; CH1cisR
Outline: (§5)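 Resistance factor is the IC50 in the cisplatin-resistant subline divided by the IC50 in its parent line. IC50s came from a 96 h SRB cytotoxicity assay run in quadruplicate wells.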

A2780 [13] = assay: Resistant factor determined between IC50 of resistant line to that of parental A2780 cell line; type: functional, cell-based; conditions: Homo sapiens; outline: as §5
41M [14] = assay: Resistant factor was determined between IC50 of cisplatin-resistant human tumor cell lines to that of […] cell line; type: functional, cell-based; outline: as §5
Mus musculus [15] = assay: Ability to inhibit Antitumor activity against PXN/109T/CC Human Ovarian Cracinoma xenograft in mice at dose 50 mg/kg by ip administration; type: functional, organism-based; parameters: dose 50 mg/kg; outline: as §4
Mus musculus [16] = assay: Ability to inhibit Antitumor activity against PXN/109T/CC Human Ovarian Cracinoma xenograft in mice at dose 8 mg/kg by ip administration; type: functional, organism-based; parameters: dose 8 mg/kg; outline: as §4
Mus musculus [17] = assay: Ability to inhibit Antitumor activity against PXN/109T/C Human Ovarian Cracinoma xenograft in mice at dose 20 mg/kg by ip administration; type: functional, organism-based; parameters: dose 20 mg/kg; outline: as §4
CH1 [18] = assay: as §2; type: functional, cell-based, Homo sapiens; outline: as §1; remark: listed apart in the source
Mus musculus [19] = assay: Ability to inhibit Antitumor activity against PXN/109T/C Human Ovarian Cracinoma xenograft in mice at dose 10 mg/kg by ip administration; type: functional, organism-based; parameters: dose 10 mg/kg; outline: as §4
Mus musculus [20] = assay: Ability to inhibit Antitumor activity against PXN/100 Human Ovarian Cracinoma xenograft in mice at dose 4 mg/kg by ip administration; type: functional, organism-based; parameters: dose 4 mg/kg; outline: as §4
Mus musculus [21] = assay: Ability to inhibit Antitumor activity against PXN/100 Human Ovarian Cracinoma xenograft in mice at dose 2 mg/kg by ip administration; type: functional, organism-based; parameters: dose 2 mg/kg; outline: as §4
Mus musculus [22] = assay: Ability to inhibit Antitumor activity against PXN/109T/C Human Ovarian Cracinoma xenograft in mice at dose 2 mg/kg by ip administration; type: functional, organism-based; parameters: dose 2 mg/kg; outline: as §4
Mus musculus [23] = assay: Ability to inhibit Antitumor activity against OVCAR-3 Human Ovarian Cracinoma xenograft in mice at dose 4 mg/kg by ip administration; type: functional, organism-based; parameters: dose 4 mg/kg; outline: as §4
Mus musculus [24] = assay: Ability to inhibit Antitumor activity against PXN/109T/CC Human Ovarian Cracinoma xenograft in mice at dose 2 mg/kg by ip administration; type: functional, organism-based; parameters: dose 2 mg/kg; outline: as §4
Mus musculus [25] = assay: Ability to inhibit Antitumor activity against HX/110 Human Ovarian Cracinoma xenograft in mice at dose 2 mg/kg by ip administration; type: functional, organism-based; parameters: dose 2 mg/kg; outline: as §4
Mus musculus [26] = assay: Ability to inhibit Antitumor activity against OVCAR-3 Human Ovarian Cracinoma xenograft in mice at dose 2 mg/kg by ip administration; type: functional, organism-based; parameters: dose 2 mg/kg; outline: as §4
Mus musculus [27] = assay: Ability to inhibit Antitumor activity against SKOV-3 Human Ovarian Cracinoma xenograft in mice at dose 4 mg/kg by ip administration; type: functional, organism-based; parameters: dose 4 mg/kg; outline: as §4

Substance | ED90 (Mus musculus [9]) | RF (CH1 [12]) | RF (A2780 [13]) | RF (41M [14]) | further results
CISPLATIN [listing 1 of 2 here] |  |  |  |  | LD50 [1]: 11.3 mg/kg; LD50 (Mus musculus [2]): 11 mg/kg; IC50 (SK-OV-3): 4400 nM; IC50 (CH1 [3]): 710 nM; IC50 (A2780 [4]): 5200 nM; IC50 (A2780 [5]): 330 nM; IC50 (CH1 [6]): 110 nM; IC50 (41M [7]): 260 nM; IC50 (41M [8]): 1200 nM
CISPLATIN [listing 2 of 2 here] | 1.6 mg/kg |  |  |  | 
TRANSPLATIN |  |  |  |  | ED90 (Mus musculus [10]): inactive
trans-Amminetetrachloro(quinuclidine)-platinium (IV) |  | 1 | 1.1 | 1 | Growth delay (Mus musculus [11]): 0 days
trans-a,f-Dichloro-b,d-bis(cyclohexylamine)-c,e-dihydroxo-platinium (IV) | 40 mg/kg | 1.1 | 4 | 1.5 | Growth delay (Mus musculus [15]): 1.8 days
trans-a-Ammine-b,d-dichloro-c,e-dihydrooxy-f-(Morphiline)-platinium (IV) | 94 mg/kg | 1.6 | 4.3 | 2.1 | 
trans-a-Ammine-b,d-dichloro-c,e-dihydrooxy-f-(cyclopentylamine)-platinium (IV) | 2.5 mg/kg | 1.7 | 5.5 | 1.2 | 
trans-a-Ammine-b,d-dichloro-c,e-dihydroxo-f-(1,1,3,3-tetramethyl butylamine)-platinium (IV) | 9.6 mg/kg | 1.5 | 5.5 | 2.1 | 
trans-a-Ammine-b,d-dichloro-c,e-dihydroxo-f-(N-methylcyclohexylamine)-platinium (IV) | 9.4 mg/kg | 2.2 | 3.7 | 0.7 | Growth delay (Mus musculus [16]): 1.1 days
trans-a-Ammine-b,d-dichloro-c,e-dihydroxo-f-(exo-2-aminonorbornane)-platinium (IV) | 4.9 mg/kg | 1.2 | 12 | 1 | 
trans-a-Ammine-b,d-dichloro-c,e-dihydroxy-f-(benzylamine)-platinium (IV) | 22 mg/kg | 1.7 | 4 | 1 | Growth delay (Mus musculus [17]): 8.3 days
trans-a-ammine-b,d-dichloro-f-(2-methyl1-2-propylamine)-c,e-dihydroxoplatinium (IV) [listing 1 of 2 here] |  |  |  |  | LD50 [1]: 35.5 mg/kg and 35 mg/kg; IC50 (SK-OV-3): 34000 nM and 4700 nM; IC50 (CH1 [3]): 3400 nM and 1620 nM; IC50 (A2780 [4]): 8500 nM and 4200 nM; IC50 (A2780 [5]): 800 nM and 210 nM; IC50 (CH1 [18]): 1100 nM; IC50 (CH1 [6]): 740 nM; IC50 (41M [7]): 4500 nM and 1100 nM; IC50 (41M [8]): 8000 nM and 900 nM
trans-a-ammine-b,d-dichloro-f-(2-methyl1-2-propylamine)-c,e-dihydroxoplatinium (IV) [listing 2 of 2 here] | 4.9 mg/kg and 4.7 mg/kg |  |  |  | Growth delay (Mus musculus [19]): 13.4 days
trans-a-ammine-b,d-dichloro-f-(cyclohexylamine)-c,e-bis-(ethylcarbamato)platinium (IV) | 185 mg/kg | 1.2 | 3.3 | 0.7 | 
trans-a-ammine-b,d-dichloro-f-(cyclohexylamine)-c,e-dihydroxoplatinium (IV) |  |  |  |  | Growth delay (Mus musculus [20]): 63.7 days; Growth delay (Mus musculus [21]): 23.9 days; Growth delay (Mus musculus [22]): 17 days; Growth delay (Mus musculus [23]): 16.8 days; Growth delay (Mus musculus [24]): 5.4 days; Growth delay (Mus musculus [25]): 25.5 days; Growth delay (Mus musculus [26]): 12 days; Growth delay (Mus musculus [27]): 7 days
